Test results taken from PubChem BioAssay AID602219 (Southern Research Specialized Biocontainment Screening …, 2012).
Results filed as inconclusive are left out. Active and inactive are the calls of the source.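 The calls were made as follows: active = inhibition of 30% or more at any tested concentration; inactive = the rest, inconclusive results apart.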

Target: M1-family alanyl aminopeptidase (Plasmodium falciparum 3D7)
Assay: malaria M1 alanyl aminopeptidase inhibitors – biochemical, QFRET, H-Leu-NHMec substrate, set 2, selectivity assay for PfM18AAP inhibitor project, dose response (AID 602219)
Settings: recombinant PfM1AAP, H-Leu-NHMec fluorogenic cleavage; for inhibition: at 100 µM (top of the series)
Method in brief: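 Assay system – purified recombinant Plasmodium falciparum M1 alanyl aminopeptidase (rPfM1AAP) · Input – 5 µg/mL rPfM1AAP · Replication – triplicate · Signal – fluorescence of released NHMec, excitation 370 nm, emission 460 nm · Measure – IC50 from 4-parameter logistic fit, limits fixed 0–100% · Also added – 0.1 mM H-Leu-NHMec · Timing – enzyme reaction 90 min at room temperature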

IC50 [µM] | inhibition | Compound
46.4 | – | Oc1ccc(CCNc2ccnc3ccccc23)cc1O
70.1 | – | CN1CCN(c2nc(-c3ccc(O)c(O)c3)cs2)CC1
– | inactive | COc1ccc(CCNC(c2ccccc2)c2ccccc2)cc1OC
29.8 | – | Oc1ccc(CCNc2c3ccccc3nc3ccccc23)cc1O
– | inactive | CN1CCN(CCCc2ccc(O)c(O)c2)CC1
– | inactive | COc1ccc(CCCN2CCN(C)CC2)cc1OC
25.9 | – | Oc1ccc(-c2csc(Nc3ncccn3)n2)cc1O
– | inactive | CN1CCN(CCc2ccc(O)c(O)c2)CC1
63 | – | Oc1ccc(-c2csc(NC3CCCC3)n2)cc1O
